A word on the Ki: it is the dissociation constant of the complex between target and ligand, obtained from inhibition or displacement. Higher therefore signals a looser hold on the target. Usually IC50 stands for the midpoint of a concentration-inhibition curve. A high value points to weaker potency. Usually EC50 stands for the concentration giving half of the maximal effect.

Experiment [1] can be described thus: Inhibition of HIV protease by fluorescence energy transfer assay. Set-up: species or system Human immunodeficiency virus.
The subject of experiment [2] is Human immunodeficiency virus 1. The experiment can be described thus: Antiviral activity against HIV1 LAI in human MT2 cells by MTT assay. It is filed as functional, organism-based. The conditions noted are these: Human immunodeficiency virus 1, LAI. (In general: Tetrazolium dyes change colour on reduction, which living cells bring about.)
Experiment [3] has as its system Human immunodeficiency virus 1. Kind of experiment: Antiviral activity against multidrug-resistant HIV1 isolate MM infected in PHA-stimulated PBMC assessed as inhibition of p24 […] protein. Type of experiment: functional, organism-based. The conditions noted are these: Human immunodeficiency virus 1, isolate MM. A digest of the protocol: (§1)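 Clinical HIV-1 isolates were tested in PHA-stimulated peripheral blood mononuclear cells as targets, with inhibition of p24 Gag protein production as the end point. Each value was determined in duplicate or triplicate and derived from three independent experiments.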

Experiment [4] relates to Human immunodeficiency virus 1. The experiment can be described thus: Antiviral activity against multidrug-resistant HIV1 isolate TM infected in PHA-stimulated PBMC assessed as inhibition of p24 […] protein. As to conditions: Human immunodeficiency virus 1, isolate TM. It is filed as functional, organism-based. A digest of the protocol:
as §1

Experiment [5] deals with Human immunodeficiency virus 1. The experiment can be described thus: Ratio of EC50 for multidrug-resistant HIV1 isolate MM to EC50 for wild type HIV1 isolate ERS104pre. Type of experiment: functional. The procedure, abridged:
(§2)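 Fold change is the EC50 against each multidrug-resistant isolate divided by the EC50 against HIV-1ERS104pre. EC50s came from PHA-stimulated PBMC with a p24 Gag production end point, run in duplicate or triplicate across three independent experiments.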

In experiment [6] the test system is Human immunodeficiency virus 1. Kind of experiment: Ratio of EC50 for multidrug-resistant HIV1 isolate TM to EC50 for wild type HIV1 isolate ERS104pre. Type of experiment: functional. A digest of the protocol: as §2
Experiment [7] relates to Human immunodeficiency virus 1. The experiment can be described thus: Ratio of EC50 for multidrug-resistant HIV1 isolate G to EC50 for wild type HIV1 isolate ERS104pre. Type of experiment: functional. A digest of the protocol:
as §2

Experiment [8] relates to Human immunodeficiency virus 1. The experiment can be described thus: Antiviral activity against wild type HIV1 isolate ERS104pre infected in PHA-stimulated PBMC assessed as inhibition of p24 […] protein. It is filed as functional, organism-based. The conditions noted are these: Human immunodeficiency virus 1, isolate ERS104pre. The procedure, abridged:
as §1

For experiment [9], the system named is Human immunodeficiency virus 1. Kind of experiment: Antiviral activity against multidrug-resistant HIV1 isolate C infected in PHA-stimulated PBMC assessed as inhibition of p24 […] protein. Type of experiment: functional, organism-based. As to conditions: Human immunodeficiency virus 1, isolate C. The procedure, abridged:
as §1

The test system of experiment [10] is Human immunodeficiency virus 1. Kind of experiment: Ratio of EC50 for multidrug-resistant HIV1 isolate C to EC50 for wild type HIV1 isolate ERS104pre. Type of experiment: functional. A digest of the protocol: as §2
Experiment [11] concerns Human immunodeficiency virus 1. Kind of experiment: Antiviral activity against multidrug-resistant HIV1 isolate G infected in PHA-stimulated PBMC assessed as inhibition of p24 […] protein. It is filed as functional, organism-based. The conditions noted are these: Human immunodeficiency virus 1, isolate G. The procedure, abridged:
as §1

Experiment [12] deals with Human immunodeficiency virus 1. Kind of experiment: Antiviral activity against lopinavir-resistant HIV1 NL4-3. It is filed as functional, organism-based. As to conditions: Human immunodeficiency virus 1, NL4-3.
Experiment [13] has as its system Human immunodeficiency virus 1. Kind of experiment: Antiviral activity against ritonavir-resistant HIV1 NL4-3. Type of experiment: functional, organism-based. The conditions noted are these: Human immunodeficiency virus 1, NL4-3.
For experiment [14], the system named is Human immunodeficiency virus 1. Kind of experiment: Antiviral activity against indinavir-resistant HIV1 NL4-3. Type of experiment: functional, organism-based. The conditions noted are these: Human immunodeficiency virus 1, NL4-3.
For experiment [15], the system named is Human immunodeficiency virus 1. The experiment can be described thus: Antiviral activity against amprenavir-resistant HIV1 NL4-3. Type of experiment: functional, organism-based. As to conditions: Human immunodeficiency virus 1, NL4-3.
Experiment [16] relates to Human immunodeficiency virus 1. The experiment can be described thus: Antiviral activity against nelfinavir-resistant HIV1 NL4-3. As to conditions: Human immunodeficiency virus 1, NL4-3. Type of experiment: functional, organism-based.
Experiment [17] has as its system Human immunodeficiency virus 1. The experiment can be described thus: Antiviral activity against saquinavir-resistant HIV1 NL4-3. It is filed as functional, organism-based. As to conditions: Human immunodeficiency virus 1, NL4-3.
Experiment [18] concerns Human immunodeficiency virus 1. The experiment can be described thus: Antiviral activity against atazanavir-resistant HIV1 NL4-3. Type of experiment: functional, organism-based. The conditions noted are these: Human immunodeficiency virus 1, NL4-3.

The molecule `Nc1ccc(S(=O)(=O)N(C[C@H]2CCC(=O)N2)C[C@@H](O)[C@H](Cc2ccccc2)NC(=O)O[C@H]2CO[C@H]3OCC[C@H]32)cc1` gave a Ki in experiment [1] of 0.85 nM. The molecule also showed an IC50 in experiment [2] greater than 1000 nM.
Consider `Nc1ccc(S(=O)(=O)N(C[C@H]2COC(=O)N2)C[C@@H](O)[C@H](Cc2ccccc2)NC(=O)O[C@H]2CO[C@H]3OCC[C@H]32)cc1`, for which the Ki in [1] was found to be 0.24 nM. In [2], this molecule gave an IC50 greater than 1000 nM.
For `CC(C)CN(C[C@@H](O)[C@H](Cc1ccccc1)NC(=O)O[C@H]1CCOC1)S(=O)(=O)c1ccc(N)cc1`, the EC50 in experiment [3] is 320 nM; in [4], 250 nM; in [8] it was 25 nM; in experiment [9] it was 350 nM; in [11] it was 330 nM. The “Ratio EC50” value is 13 in [5], 10 in experiment [6], 13 in [7] and 14 in [10].
For `COc1ccc(S(=O)(=O)N(C[C@@H]2COC(=O)N2)C[C@@H](O)[C@H](Cc2ccccc2)NC(=O)O[C@H]2CO[C@H]3OCC[C@H]32)cc1`, in experiment [1], the Ki is 0.28 nM. For the same molecule, in [2], the IC50 was 480 nM.
With `COc1ccc(S(=O)(=O)N(C[C@H]2CCC(=O)N2)C[C@@H](O)[C@H](Cc2ccccc2)NC(=O)O[C@@H]2C[C@@H]3CCO[C@@H]3C2)cc1`, the EC50 in experiment [12] worked out at 36 nM; in experiment [3] it was 42 nM; in experiment [4], 29 nM; in experiment [13], 36 nM; in experiment [14], 36 nM; in experiment [15] it was 36 nM. The EC50 worked out at 36 nM in experiment [16]; 28 nM in experiment [8]; 23 nM in experiment [9]; 36 nM in experiment [17]; 36 nM in [18]; 27 nM in [11]. In addition, the “Ratio EC50” value in [5] is given as 2; in [6], 1; in experiment [7] it was 1; in experiment [10], 1. The molecule also came in with an IC50 in experiment [2] of 26 nM.
As for `Nc1ccc(S(=O)(=O)N(C[C@@H]2CCC(=O)N2)C[C@@H](O)[C@H](Cc2ccccc2)NC(=O)O[C@@H]2C[C@@H]3CCO[C@@H]3C2)cc1`, in experiment [1], the affinity corresponds to a Ki of 1.27 nM. For the same molecule, the IC50 in experiment [2] was greater than 1000 nM.
In the same order, the values of `COc1ccc(S(=O)(=O)N(C[C@@H]2CCC(=O)N2)C[C@@H](O)[C@H](Cc2ccccc2)NC(=O)O[C@@H]2C[C@@H]3CCO[C@@H]3C2)cc1` are 0.31 nM and 230 nM.
In the same order, the values of `COc1ccc(S(=O)(=O)N(C[C@H]2COC(=O)N2)C[C@@H](O)[C@H](Cc2ccccc2)NC(=O)O[C@H]2CO[C@H]3OCC[C@H]32)cc1` are 0.035 nM and 310 nM.
On the same counts, the results for `Nc1ccc(S(=O)(=O)N(C[C@H]2CCC(=O)N2)C[C@@H](O)[C@H](Cc2ccccc2)NC(=O)O[C@@H]2C[C@@H]3CCO[C@@H]3C2)cc1` are 0.31 nM and 600 nM.
In experiment [1], `Nc1ccc(S(=O)(=O)N(C[C@@H]2CCC(=O)N2)C[C@@H](O)[C@H](Cc2ccccc2)NC(=O)O[C@H]2CO[C@H]3OCC[C@H]32)cc1` gave a Ki of 0.28 nM.
In experiment [1], `Nc1ccc(S(=O)(=O)N(C[C@@H]2COC(=O)N2)C[C@@H](O)[C@H](Cc2ccccc2)NC(=O)O[C@H]2CO[C@H]3OCC[C@H]32)cc1` displayed a Ki of 0.31 nM.
As to `COc1ccc(S(=O)(=O)N(C[C@H]2CCC(=O)N2)C[C@@H](O)[C@H](Cc2ccccc2)NC(=O)O[C@H]2CO[C@H]3OCC[C@H]32)cc1`, the Ki in [1] was determined as 0.12 nM. Moreover, inhibition in experiment [2] was half-maximal at 250 nM (IC50).
In the same order, the values of `COc1ccc(S(=O)(=O)N(C[C@@H]2CCC(=O)N2)C[C@@H](O)[C@H](Cc2ccccc2)NC(=O)O[C@H]2CO[C@H]3OCC[C@H]32)cc1` are 0.85 nM and 480 nM.
Take `CC(C)(C)NC(=O)[C@@H]1CN(Cc2cccnc2)CCN1C[C@@H](O)C[C@@H](Cc1ccccc1)C(=O)N[C@H]1c2ccccc2C[C@H]1O.O`: the EC50 in experiment [3] was greater than 1000 nM; in [4], greater than 1000 nM; in experiment [8], 28 nM; in experiment [9], greater than 1000 nM; in experiment [11], 290 nM. For the same molecule, the “Ratio EC50” value in experiment [5] is listed as greater than 36; in [6] it was greater than 36; in experiment [7] it was 10; in experiment [10], greater than 36.

For the origin of these results see ChEMBL document CHEMBL1136990, “Design of HIV-1 protease inhibitors with pyrrolidinones and oxazolidinones as novel P1'-ligands to enhance backbone-binding interactions with protease: synthesis, biological evaluation, and protein-ligand X-ray studies” (J Med Chem, 2009).
